Laboratory results published in ChEMBL document CHEMBL4334465, “SAR Studies on Aromatic Acylhydrazone-Based Inhibitors of Fungal Sphingolipid Synthesis as Next-Generation Antifungal Agents” (J Med Chem, 2019).
≈ marks a conversion by molar mass, not a printed value.

Assays:
Cryptococcus neoformans [1] = assay: Antifungal activity against Cryptococcus neoformans H99 measured after 24 to 72 hrs; type: functional; settings: var grubii H99
Procedure, shortened: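 Modified CLSI broth microdilution with inoculum per M27A3. Compounds were serially diluted 32 to 0.03 μg/mL. Media: C. neoformans in HEPES-buffered YNB without amino acids (pH 7.0, 2% glucose); Candida strains in YNB without ammonium sulfate or amino acids plus 1% asparagine (pH 7.0, 2% glucose); A. fumigatus in RPMI (pH 7.0, 2% glucose).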

Cryptococcus neoformans [2] = assay: Fungicidal activity against Cryptococcus neoformans H99 measured after 48 hrs by time-kill assay; type: functional, var grubii H99
Procedure, shortened: (§1)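 Overnight C. neoformans washed in PBS and resuspended in HEPES-buffered YNB, pH 7.4. 2 × 10⁴ cells exposed to a range of drug concentrations in 10 mL with 0.5% DMSO final, at 37°C, 5% CO₂, shaking at 200 rpm. Aliquots sampled over 96 h, diluted and plated on YPD; CFU counted after 48 h at 30°C.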

A549 = assay: Cytotoxicity against human A549 cells after 24 to 48 hrs by MTT assay; type: functional; settings: read-out: LD50 (the source's name)
Procedure, shortened: (§2)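 A549 and HepG2 kept in DMEM with 10% FBS and 1% pen-strep. At passage 7, seeded at 10⁵ cells/well and allowed to adhere 14 h. Compound added at 0.03–128 μg/mL, untreated wells as controls. Incubation 37°C, 5% CO₂ for 24 or 48 h. MTT (5 mg/mL in PBS) added for 4 h, formazan dissolved in DMSO, OD570.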

HepG2 = assay: Cytotoxicity against human HepG2 cells after 24 to 48 hrs by MTT assay; type: functional; settings: read-out: LD50 (the source's name); procedure, shortened: as §2
[3] = Selectivity index, ratio of LD50 for human A549 cells to MIC80 for Cryptococcus neoformans H99; type: toxicity; settings: read-out: Selectivity Index
Procedure, shortened: (§3)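 SI = LD₅₀/MIC₈₀. Cytotoxicity: A549 or HepG2 cells (DMEM, 10% FBS, passage 7, 10⁵ cells/well) adhered 14 h, then exposed to 0.03–128 μg/mL for 24 or 48 h at 37°C, 5% CO₂; MTT 4 h, formazan dissolved in DMSO, read at 570 nm. MIC₈₀ against C. neoformans from broth microdilution in HEPES-buffered YNB, pH 7.0.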

[4] = Selectivity index, ratio of LD50 for human HepG2 cells to MIC80 for Cryptococcus neoformans H99; type: toxicity; settings: read-out: Selectivity Index; procedure, shortened: as §3
Cryptococcus neoformans [5] = assay: Fungicidal activity against Cryptococcus neoformans H99 measured after 24 hrs by time-kill assay; type: functional, var grubii H99; procedure, shortened: as §1

| Compound | MIC80 (Cryptococcus neoformans [1]) [µg/mL] | MFC100 (Cryptococcus neoformans [2]) [µg/mL] | CC50 (A549) [µg/mL] | CC50 (HepG2) [µg/mL] | selectivity ratio [3] | selectivity ratio [4] | MFC100 (Cryptococcus neoformans [5]) [µg/mL] |
| --- | --- | --- | --- | --- | --- | --- | --- |
| O=C(N/N=C/c1c(O)ccc2ccccc12)c1ccc(Br)cc1Br | 0.12 (≈ 0.268 µM) | 0.5 (≈ 1.12 µM) | 16 (≈ 35.7 µM) | 64 (≈ 143 µM) | 133 | 533 |  |
| Cc1ccc(O)c(/C=N/NC(=O)c2cccc(Br)c2Br)c1 | > 16 |  |  |  |  |  |  |
| O=C(N/N=C/c1cc(Br)cc(Br)c1O)c1cccc(OC(F)(F)F)c1 | 4 (≈ 8.3 µM) |  |  |  |  |  |  |
| O=C(N/N=C/c1cc(Br)cc(Br)c1O)c1ccc(CF)cc1 | 0.5 (≈ 1.16 µM) |  | 16 (≈ 37.2 µM) | 16 (≈ 37.2 µM) | 32 | 32 | 0.5 (≈ 1.16 µM) |
| C/C(=N\NC(=O)c1cc(Br)ccc1Br)c1cc(Br)ccc1O | > 16 |  |  |  |  |  |  |
| O=C(N/N=C/c1ccc(Br)cc1O)c1cccc(F)c1F | 0.5 (≈ 1.41 µM) | 0.25 (≈ 0.704 µM) | 16 (≈ 45.1 µM) | 16 (≈ 45.1 µM) | 32 | 32 |  |
| O=C(N/N=C/c1ccc(Br)cc1O)c1ccc(OC(F)F)cc1 | 0.12 (≈ 0.312 µM) |  | 32 (≈ 83.1 µM) | 32 (≈ 83.1 µM) | 267 | 267 | 1 (≈ 2.6 µM) |
| CN(/N=C/c1cc(Br)cc(Br)c1O)C(=O)c1ccc(Br)cc1 | > 16 |  |  |  |  |  |  |
| O=C(N/N=C/c1cc(Br)ccc1O)c1cccc(OC(F)F)c1 | 0.12 (≈ 0.312 µM) |  | 8 (≈ 20.8 µM) | 64 (≈ 166 µM) | 66.6 | 533 | 1 (≈ 2.6 µM) |
| CN(C)c1ccc(C(=O)N/N=C/c2cc(Br)ccc2O)cc1 | > 16 |  |  |  |  |  |  |
| Cc1ccc(O)c(/C=N/NC(=O)c2cc(Br)ccc2O)c1 | 0.25 (≈ 0.716 µM) |  | 16 (≈ 45.8 µM) | 16 (≈ 45.8 µM) | 64 | 64 | 0.5 (≈ 1.43 µM) |
| C/C(=N\NC(=O)c1cc(Br)ccc1Br)c1cc(Br)cc(Br)c1O | > 16 |  |  |  |  |  |  |
| O=C(N/N=C/c1cc(Br)cc(Br)c1O)c1cccc(C(=O)N/N=C/c2cc(Br)cc(Br)c2O)c1 | > 16 |  |  |  |  |  |  |
| O=C(N/N=C/c1cc(Cl)cc(Cl)c1O)c1cc(Br)cc(Br)c1 | 0.5 (≈ 1.07 µM) |  | 64 (≈ 137 µM) | 64 (≈ 137 µM) | 128 | 128 | 0.5 (≈ 1.07 µM) |
| CN(C)c1ccc(C(=O)N/N=C/c2c(O)ccc3ccccc23)cc1 | 0.5 (≈ 1.5 µM) |  | 32 (≈ 96 µM) | 16 (≈ 48 µM) | 64 |  | 2 (≈ 6 µM) |
| O=C(N/N=C/c1cc(F)ccc1O)c1cc(Br)ccc1Br | > 16 |  |  |  |  |  |  |
| O=C(N/N=C/c1cc(Br)cc(Br)c1O)c1cccc(C(F)(F)F)c1 | 2 (≈ 4.29 µM) |  |  |  |  |  |  |
| O=C(N/N=C/c1ccc(Br)cc1O)c1cccc(Br)c1 | 0.5 (≈ 1.26 µM) | 0.25 (≈ 0.628 µM) | 64 (≈ 161 µM) | 8 (≈ 20.1 µM) | 128 | 16 |  |
| O=C(N/N=C/c1cccc(Br)c1O)c1cccc(C(F)(F)F)c1 | 1 (≈ 2.58 µM) | 2 (≈ 5.17 µM) | 16 (≈ 41.3 µM) | 16 (≈ 41.3 µM) | 16 | 16 |  |
| O=C(N/N=C/c1cc(Br)cc(Br)c1O)c1cc(Br)cc(Br)c1 | > 16 |  |  |  |  |  |  |
| O=C(N/N=C/c1ccc(Br)cc1O)c1cccc(Br)c1Br | > 16 |  |  |  |  |  |  |
| O=C(N/N=C/c1c(O)ccc2ccccc12)c1cc(Br)ccc1Br | 0.25 (≈ 0.558 µM) |  | 32 (≈ 71.4 µM) | 16 (≈ 35.7 µM) | 128 | 64 | 0.25 (≈ 0.558 µM) |
| CC(=O)Nc1ccc(C(=O)N/N=C/c2ccc(Br)cc2O)cc1 | > 16 |  |  |  |  |  |  |
| O=C(N/N=C/c1c(O)ccc2ccccc12)c1cccc(Br)c1Br | > 16 |  |  |  |  |  |  |
| C/C(=N\NC(=O)c1ccc(Br)cc1Br)c1cc(Br)ccc1O | > 16 |  |  |  |  |  |  |
| C/C(=N\NC(=O)c1ccc(Br)cc1Br)c1cc(Br)cc(Br)c1O | > 16 |  |  |  |  |  |  |
